Source: publication PMC5402717 (Pain, 2017)
Entries after “also recorded” stand apart in the source; their conditions may differ.

Assays:
[1] = molecular target: PKG-1α; conditions: cited from earlier work
[2] = molecular target: recombinant catalytic domain of human PKA (Homo sapiens, UniProt P17612); experiment: In vitro cAMP-dependent kinase; type: biochemical
Procedure, shortened: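 Recombinant human PKA catalytic domain with kemptide substrate; activity measured as 32P incorporation from [γ-32P]ATP in Tris buffer. Labeled peptide captured on cellulose phosphate filters and counted by β-scintillation. IC50s are single determinations run in duplicate.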

[3] = General observation for abnormalities or deficits; type: in vivo, rat; conditions: N46-injected rats
[4] = molecular target: T1, purified bovine PKG-1α (Bos taurus, UniProt P00516); experiment: In vitro protein kinase G assay; type: biochemical; conditions: for IC50: IC50 for PKG-1α
T1 sequence (P00516 1-671): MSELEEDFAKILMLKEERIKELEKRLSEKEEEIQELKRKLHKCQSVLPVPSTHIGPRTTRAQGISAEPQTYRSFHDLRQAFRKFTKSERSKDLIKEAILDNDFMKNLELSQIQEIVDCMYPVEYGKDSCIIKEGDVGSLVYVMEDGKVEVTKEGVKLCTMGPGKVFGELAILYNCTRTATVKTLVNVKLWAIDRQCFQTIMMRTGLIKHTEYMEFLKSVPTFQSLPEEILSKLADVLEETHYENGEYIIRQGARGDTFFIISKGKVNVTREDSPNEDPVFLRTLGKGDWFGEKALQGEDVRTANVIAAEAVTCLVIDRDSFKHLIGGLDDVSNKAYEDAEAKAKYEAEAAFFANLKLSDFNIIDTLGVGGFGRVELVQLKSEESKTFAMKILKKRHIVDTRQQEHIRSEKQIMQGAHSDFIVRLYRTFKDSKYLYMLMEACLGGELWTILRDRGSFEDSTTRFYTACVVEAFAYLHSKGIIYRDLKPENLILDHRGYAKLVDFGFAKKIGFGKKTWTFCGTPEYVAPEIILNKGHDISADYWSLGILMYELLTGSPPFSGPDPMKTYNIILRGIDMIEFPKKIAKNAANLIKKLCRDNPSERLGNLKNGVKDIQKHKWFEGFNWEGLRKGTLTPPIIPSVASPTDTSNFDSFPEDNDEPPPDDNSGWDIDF
Procedure, shortened: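 Reaction started with 10 μM [32P]-ATP, run 20 min at 37°C, stopped with 50 mM EDTA. Peptide captured on phosphocellulose filters, counted by β-scintillation. IC50s are single determinations in duplicate.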

[5] = Stability of N46 in plasma in vitro; type: in vitro ADME; conditions: rat plasma, 37°C
[6] = test system: Sprague-Dawley rats; experiment: Capsaicin-induced mechanical hypersensitivity; type: in vivo, rat; conditions: 10 nmol N46 into hind paw, no capsaicin
Procedure, shortened: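 Male Sprague-Dawley rats given 10 nmol test compound intraplantar, without capsaicin. von Frey hairs (0.4-15 g) applied for ~6 s each, up-down sequence starting at 2 g. 50% paw withdrawal threshold calculated by the Chaplan method at set times after injection; n = 15 per group; double-blind.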

[7] = test system: Sprague-Dawley rats; experiment: MIA-induced osteoarthritic knee joint pain; type: in vivo, rat; conditions: 5 nmol intra-articular 14 days after MIA
Procedure, shortened: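 Baseline hind-limb weight bearing taken on day 0. Rats then received 3 mg MIA in 50 μL saline into the right knee and saline into the left. At 14 days, 5 nmol test compound or quarter-saline vehicle (50 μL) was given intra-articularly. Incapacitance tester: paw force averaged over 5 s, 3 trials per point, expressed as percent difference between limbs.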

[8] = Heart rate and blood pressure monitoring after N46 injection; type: in vivo, rat; conditions: injected 1uM N46, monitored 30 minutes; data not shown
Procedure, shortened: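 Heart rate and systolic and diastolic blood pressure recorded for a 30 min baseline, then 1uM test compound injected and monitoring continued for 30 min.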

[9] = test system: Sprague-Dawley rats; experiment: CFA-induced thermal hyperalgesia; type: in vivo, rat
Procedure, shortened: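 Male Sprague-Dawley rats (250-300 g) given 100 μL CFA intraplantar; one day later, test compound was given intrathecally at L4/L5 (15 μL, 1% DMSO/saline, saline flush) or into the tail vein (1 mL, quarter normal saline), vs vehicle. Hargreaves radiant heat test: glass at 30°C, 30 min acclimation, baseline latency ~10 s, 20 s cutoff. Both paws tested the following day, double-blind.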

[10] = molecular target: cardiac hERG potassium channel (Homo sapiens, UniProt Q12809); experiment: hERG tail current recording; type: cell-based
Procedure, shortened: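 hERG tail currents evoked by a voltage protocol applied every 10 s. Test compound applied cumulatively at 0.1, 0.3, 1.0, 3, 10 and 30 μM, 5 min per concentration, with 1 μM cisapride as positive control. Mean percent inhibition from 13 cells gave a 6-point curve, from which IC50 was calculated.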

[11] = test system: panel of 274 kinases; experiment: Kinase panel screening, overall selectivity; type: biochemical
[12] = Tissue distribution of N46 in vivo; conditions: rat, tail vein injection
Procedure, shortened: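 Test compound injected into the rat tail vein. Tissues homogenized in 0.1N sodium carbonate (2 mL) plus methanol (6 mL), centrifuged, and supernatant analyzed by LC/MS. C18 column, acetonitrile-water gradient 0-100% over 20 min, detection at 220 nm. Results corrected for % recovery using spiked standard curves.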

[13] = test system: PKG-1α; experiment: PKG-1α activity in sciatic nerve segment after capsaicin injection; type: in vivo, rat; conditions: capsaicin 0.1 μM under the perineurium of the sciatic nerve, 30 minutes
Procedure, shortened: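 Capsaicin (0.1 μM) injected under the sciatic nerve perineurium, with an equal vehicle volume into the contralateral nerve. After 30 min, the 1 cm segment containing the injection site was harvested and homogenized. Equal-protein samples were assayed for PKG-1α activity; N = 4.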

Chain of cardiac hERG potassium channel (Q12809 whole entry): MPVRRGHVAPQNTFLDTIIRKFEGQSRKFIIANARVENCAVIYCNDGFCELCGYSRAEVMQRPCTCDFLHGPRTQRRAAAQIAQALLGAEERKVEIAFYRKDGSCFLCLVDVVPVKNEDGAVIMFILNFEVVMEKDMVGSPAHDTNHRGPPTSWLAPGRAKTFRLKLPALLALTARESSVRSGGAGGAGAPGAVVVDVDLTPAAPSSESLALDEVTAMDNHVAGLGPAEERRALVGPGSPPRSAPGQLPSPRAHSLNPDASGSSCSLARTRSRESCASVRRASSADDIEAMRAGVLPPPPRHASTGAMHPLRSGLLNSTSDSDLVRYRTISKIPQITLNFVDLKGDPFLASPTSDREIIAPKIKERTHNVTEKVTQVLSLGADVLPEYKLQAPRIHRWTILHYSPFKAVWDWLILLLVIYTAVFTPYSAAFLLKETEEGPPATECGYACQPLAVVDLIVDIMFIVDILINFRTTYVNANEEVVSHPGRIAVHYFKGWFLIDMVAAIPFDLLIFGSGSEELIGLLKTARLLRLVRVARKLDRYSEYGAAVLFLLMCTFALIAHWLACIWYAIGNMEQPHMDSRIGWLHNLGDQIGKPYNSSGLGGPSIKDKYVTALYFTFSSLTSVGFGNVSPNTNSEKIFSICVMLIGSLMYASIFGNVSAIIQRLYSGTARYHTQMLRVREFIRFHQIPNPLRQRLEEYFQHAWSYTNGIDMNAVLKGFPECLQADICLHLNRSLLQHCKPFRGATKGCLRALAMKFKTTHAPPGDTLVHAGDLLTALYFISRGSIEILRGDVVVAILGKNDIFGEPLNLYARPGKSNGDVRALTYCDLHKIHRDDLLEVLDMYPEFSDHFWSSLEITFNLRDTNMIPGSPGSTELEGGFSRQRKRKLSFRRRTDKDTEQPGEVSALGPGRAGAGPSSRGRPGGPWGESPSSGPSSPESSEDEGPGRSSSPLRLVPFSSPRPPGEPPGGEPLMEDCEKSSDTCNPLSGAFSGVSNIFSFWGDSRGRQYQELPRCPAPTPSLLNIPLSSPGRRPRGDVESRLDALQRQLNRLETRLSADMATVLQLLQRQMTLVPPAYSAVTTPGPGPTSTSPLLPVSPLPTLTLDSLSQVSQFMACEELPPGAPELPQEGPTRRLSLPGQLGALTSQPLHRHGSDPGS

With `COC(=O)[C@@]1(OC)C[C@H]2O[C@]1(C)n1c3ccccc3c3c4c(c5c6ccccc6n2c5c31)C(=O)N(C)C4` [KT5823] as the compound, how does the Ki [1] read?
Its Ki is 0.234 µM.

Which IC50 [2] does the source give for `CCCOc1ccc(OC)c(F)c1C(=O)c1ccc(C(=O)N[C@@H]2CNC[C@H]2NC(=O)c2ccc3[nH]ncc3c2)cc1` [N46, N-((3R,4R)-4-(4-(2-fluoro-3-methoxy-6-propoxybenzoyl)benzamido)pyrrolidin-3-yl)-1H-indazole-5-carboxamide] here?
The IC50 was 5 µM.

What about the sedation [3] of the same compound?
The sedation was “no evidence of sedation”.

What about the “fold difference of IC50, PKA versus PKG-1α” value [4] of the same compound?
Its value is 714 fold.

And the IC50 [4]?
Its IC50 is 0.0075 µM.

What about the IC50 ([4]; 10 μM ATP, 37°C, 20 minutes) of the same compound?
The IC50 was 0.007 µM.

And the “type of inhibition of PKG-1α (kinetic studies)” value ([4]; data not shown)?
Its value is “noncompetitive inhibitor”.

What about the “stability in plasma (time stable)” value [5] of the same compound?
The value was “at least 7 hours”.

What about the “mechanical threshold, N46 alone” value [6] of the same compound?
Its value is “had no effect”.

What about the “duration of relief after a single injection” value [7] of the same compound?
Its value is 7 days.

And the weight bearing distribution ([7]; days 15 and 21, vs vehicle)?
Its weight bearing distribution is “significant improvement in weight bearing distribution; also recorded: significantly reversed the MIA-induced shift in weight bearing”.

And the “heart rate and systolic and diastolic blood pressure” value [8]?
The value was “no significant effect”.

What about the “thermal hyperalgesia (PWL), CFA-injected paw” value ([9]; 0.25 nmol intrathecal 1 day after CFA, measured post-CFA day 2, vs vehicle) of the same compound?
Its value is “marked reduction”.

And the “thermal hyperalgesia (PWL), CFA-injected paw” value ([9]; 1 nmol into the tail vein 1 day after CFA, 24 hours later, vs vehicle)?
The value was “significantly increased the PWL; also recorded: significantly reduced the heat hyperalgesia”.

What about the “duration of relief after a single injection” value ([9]; CFA model) of the same compound?
Its value is “at least 24 hours”.

And the “thermal threshold, contralateral noninflamed paw” value ([9]; N46 intrathecal)?
Its value is “no significant changes”.

And the IC50 [10]?
Its IC50 is 4.47 µM.

What about the “number of kinases inhibited more than 50%” value ([11]; 750 nM N46) of the same compound?
Its value is 12.

What about the “off-target hit rate (kinases inhibited by more than 50%)” value ([11]; 12 out of 274, dose of N46 where PKG-1 was inhibited 100%) of the same compound?
Its value is 4.4%.

What about the “presence in the CNS” value [12] of the same compound?
Its value is “not detected in the CNS”.

Which results are given for `Nc1nc2c(nc(Sc3ccc(Cl)cc3)n2[C@@H]2O[C@@H]3CO[P@@](=O)(S)O[C@H]3[C@H]2O)c(=O)[nH]1` [RPG, Rp-8-pCPT-cGMPS, reference compound]?
thermal hyperalgesia (PWL), CFA-injected paw ([9]; 250 nmol intrathecal 1 day after CFA, PWL measured the following day, vs vehicle): alleviated significantly; also recorded: significant improvement in mean PWL; thermal threshold, contralateral noninflamed paw ([9]; RPG intrathecal): no significant changes; Ki [1]: 0.5 µM

Which “PKG-1α in the nerve segment that was active” value [13] does the source give for `COc1cc(CNC(=O)CCCC/C=C/C(C)C)ccc1O` [capsaicin] here?
Its value is 40 ± 15%.
